Experimental data pooled from the literature.
Target: Casein kinase II subunit alpha (CSNK2A1, Homo sapiens, UniProt P68400)

SMILES | read-out | action | technique | concentration | quantity | value
O=C1NC(=O)c2cc(Nc3ccc(F)cc3)c(Nc3ccc(F)cc3)cc21 | cell-free assay | inhibitor |  | 0.5 µM | remaining signal | 95.7%
Cc1sc(C(=O)NC2COC2)cc1-n1cc(NC(=O)Nc2c(F)cccc2Cl)cn1 | enzyme activity | inhibitor |  | 10 µM | remaining activity | 97%
CCN(CC)CCNC(=O)c1c(C)[nH]c(/C=C2\C(=O)Nc3ccc(F)cc32)c1C | enzyme activity | inhibitor |  | 0.3 µM | inhibition | -7%
CNC(=O)c1cc(Oc2ccc(NC(=O)Nc3ccc(Cl)c(C(F)(F)F)c3)cc2)ccn1 | cell-free assay |  |  | 0.5 µM | remaining signal | 108%
Cn1c2c(c3ccccc31)C(C#N)C(C)(C)NC2=O (stereo not shown) | thermal stability |  | DSF | 10 µM | ΔTm | 0.8 °C
CN(c1ncccc1CNc1nc(Nc2ccc3c(c2)CC(=O)N3)ncc1C(F)(F)F)S(C)(=O)=O | enzyme activity | inhibitor |  | 1 µM | inhibition | 50.7%
O=C(Nc1cnc(Oc2ccc(F)cc2)nc1)N1CCc2ncccc2[C@@H]1c1ccc(F)cc1 | cell-free assay |  | competition with immobilised ligand | 1 µM | remaining binding | 93%
Nc1nc(Nc2ccccc2)sc1C(=O)c1c(F)cccc1F | enzyme activity | inhibitor |  | 10 µM | remaining activity | 111%
CN1CCC2(CC1)NC(=O)c1c(c3ccc(Cl)c(Cl)c3n1C)C2C#N (racemic) | thermal stability |  | DSF | 10 µM | ΔTm | 2.5 °C
C[C@@H]1CN(c2cc(-c3nn(C)c4ccc(OC5(C)CC5)cc34)ncn2)C[C@H](C)O1 | cell-free assay |  | competition with immobilised ligand | 1 µM | remaining binding | 76%
CCN(CC)c1ccc(C2=NNC(=O)CC2C)cc1[N+](=O)[O-] (stereo not shown) | enzyme activity | inhibitor |  | 10 µM | remaining activity | 96%
N#CCCc1ccc2c(c1)-c1[nH]c3ccc([N+](=O)[O-])cc3c1CC(=O)N2 | cell-free assay |  |  | 0.5 µM | remaining signal | 91.2%
CN(C)C(=O)Cn1cc(-c2nc([C@@](C)(c3ccc(-c4cnc(N)nc4)cc3)C3CC3)no2)cn1 | cell-free assay |  | competition with immobilised ligand | 1 µM | remaining binding | 88%
CC(C)(O)[C@H]1CC[C@H](Nc2ccc3ncc(-c4cccc(C(F)(F)F)c4)n3n2)CC1 | enzyme activity | inhibitor |  | 1 µM | remaining activity | 61%
Cc1ccc(C(=O)Nc2ccc(CN3CCN(C)CC3)c(C(F)(F)F)c2)cc1C#Cc1cnc2cccnn12 | enzyme activity | inhibitor |  | 23.5 nM | remaining activity | 98%
CC(C)(C)c1nc2c(s1)c1nc(N)ncc1c1ccc(NS(=O)(=O)c3c(F)cccc3F)c(F)c12 | enzyme activity | inhibitor | radiometric | 1 µM | remaining activity | 88%

SMILES | read-out | action | technique | concentration | quantity | value
COc1cc(Nc2cnc(C#N)c(O[C@H](C)CN(C)C)n2)ncc1-c1cnn(C)c1 | enzyme activity | inhibitor | radiometric | 10 µM | remaining activity | 87%
Cc1cnc(NC2CCOCC2)nc1-n1cnc(C(=O)NC(CN)c2cc(F)cc(Cl)c2)c1 (stereo not shown) | enzyme activity | inhibitor | radiometric | 1 µM | remaining activity | 106%
Cc1ccc(NC(=O)c2ccc(C)c(C(F)(F)F)c2)cc1C#Cc1nn(C2CCC(O)CC2)c2ncnc(N)c12 (stereo not shown) | cell-free assay | inhibitor |  | 10 µM | remaining signal | 105%
Cc1ccc(Nc2nccc(N(C)c3ccc4c(C)n(C)nc4c3)n2)cc1S(N)(=O)=O | enzyme activity | inhibitor |  | 10 µM | inhibition | -7%
O=C1CCc2cc(Nc3cc(OC4CCOCC4)c([N+](=O)[O-])cc3Cl)ccc2N1 | cell-free assay |  | competition with immobilised ligand | 1 µM | remaining binding | 84%
Cn1c2c(c3ccc(Cl)c(Cl)c31)C(C#N)C1(CCOCC1)NC2=O (stereo not shown) | thermal stability |  | DSF | 10 µM | ΔTm | 2.1 °C
COc1cc2ncnc(Nc3ccc(Oc4ccccc4)c(C)c3C)c2cc1OC | enzyme activity | inhibitor |  | 1 µM | inhibition | 5%
FC(F)(F)c1ccc2c(c1)nc(-c1cccnc1)n2C1CC1 | cell-free assay |  | competition with immobilised ligand | 1 µM | remaining binding | 100%
Cc1cc(NC(=O)c2cccc3cc(-c4cccc5[nH]nc(N)c45)ccc23)ccc1F | enzyme activity | inhibitor |  | 0.1 µM | activity vs control | 109%
CN([C@@H]1CCc2c(CC(=O)O)c3cc(S(C)(=O)=O)ccc3n2C1)S(=O)(=O)c1ccc(F)cc1 | cell-free assay |  | competition with immobilised ligand | 1 µM | remaining binding | 91%
Oc1cccc(-c2nc(N3CCOCC3)c3oc4ncccc4c3n2)c1 | enzyme activity | inhibitor |  | 10 µM | remaining activity | 102%
O=C(Nc1ccc(Oc2ccc(F)cc2)cc1)N1CCc2ncccc2[C@H]1c1ccc(F)cc1 | cell-free assay |  | competition with immobilised ligand | 1 µM | remaining binding | 99%
Cn1c2c(Cl)c(Cl)ccc2c2cc[nH]c(=O)c21 | thermal stability |  | DSF | 10 µM | ΔTm | 1.3 °C
Cn1c(=O)n(-c2ccc(C(C)(C)C#N)cc2)c2c3cc(-c4cnc5ccccc5c4)ccc3ncc21 | enzyme activity | inhibitor |  | 10 µM | remaining activity | 79%
C[C@H](NC(=O)c1cnc2n1[C@](C)(Cc1ccc(C#N)cc1)C(=O)N2c1cc(Cl)c(F)c(Cl)c1)C(=O)NC1(c2ccccn2)CC1 | cell-free assay |  | competition with immobilised ligand | 1 µM | remaining binding | 81%
